Screening data: PubChem, several laboratories
SDO1 yeast rescue: growth rescue of sdo1-depleted yeast, primary screen, S. cerevisiae, bone marrow failure model; S. cerevisiae sdo1-depleted JHY4D growth rescue, OD600 30 h; hits give high values; pdr5 snq2 efflux-pump mutant strain; z-score at 10 µM; 0.21% of 140,000 active;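 active means z-score above 3 at both the 24 hr and the 30 hr optical density reads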
MRP1 act: H69AR viability gain despite doxorubicin, primary screen, MRP-1 activator project, H69AR cells, CellTiter-Glo; viability rescue; viability increase, % at 10 µM; 0.61% of 140,000 active;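 active means viability gain under doxorubicin at or above a set limit, the compound median plus 3 SD, cut at about 4.7% in these data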;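 further: MRP-1 overexpressing cells given doxorubicin 25 µM after compound pretreatment; 18-22 h compound pretreatment then 72 h with doxorubicin before readout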
Phagocyt inh: inhibitors of macrophage phagocytosis, primary screen, imaging, J774A.1 cells, IgG beads; J774A.1 macrophage IgG-bead phagocytosis; inhibition, % at 5 µM; 0.07% of 110,000 active; AID 1029, 2008;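 active means inhibition above the mean of the plate negative controls plus 5 SD, cut at about 13% in these data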;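 further: phagocytic index as fraction of beads internalized from green versus red external bead signal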
Yeast lifespan up: compounds extending yeast replicative lifespan, primary screen, S. cerevisiae, OD615 | S. cerevisiae growth with nicotinamide; deaD strain in restrictive glucose medium | inhibition of the nicotinamide effect, % at 10 µM | 0.68% of 130,000 active | AID 775, 2007;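 active means inhibition above a set limit, placed 3 SD over the median of all compounds, cut at about 26% in these data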
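Test system: DeaD-strain S. cerevisiae / Buffer or medium: restrictive glucose medium / Also added: nicotinamide 1.5 mM / Doses: one concentration, 10 µM, DMSO 0.25% / Schedule: 48 h at 30 °C / Signal: OD615 measurement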
BB579 growth dn: growth inhibitors of yeast BB579 in restrictive medium, primary screen, yeast lifespan-shortening project, S. cerevisiae; OD615, 48 h; inhibition, % at 10 µM; 0.51% of 140,000 active;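 active means inhibition above a set limit, 3 SD over the mean compound inhibition, cut at about 44% in these data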
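Assay system – yeast BB579 (DeaD) · Dosing – single compound dose of 10 µM, 0.25% DMSO final · Detection – OD615 turbidity measurement · Buffer or medium – CSMM-D restrictive synthetic medium containing dextrose (glucose) · Benchmarks – positive control amphotericin B 10 µg/mL · Incubation – 48 h exposure, 30 °C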
MRP reversal: reversal of MRP1-mediated doxorubicin resistance, primary screen, H69AR cells, doxorubicin co-treatment; 0.04% of 85,000 active; differential viability (reversal), % at 10 µM; AID 602, 2007; H69AR cells + 2 uM doxorubicin, CellTiter-Glo, 72 h;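 active means viability drop by adding the cancer drug above about 55%, with treated viability meeting a 40% cutoff, limit read from the data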;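 further: larger differential means the compound sensitizes cells more to doxorubicin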
Hits are given with their value; – = inactive; · = no result shown. This is a sample that favours compounds with a hit; in the whole collection about 2.1% have one here.

SMILES | SDO1 yeast rescue | MRP1 act | Phagocyt inh | Yeast lifespan up | BB579 growth dn | MRP reversal
Cn1c(=O)[nH]c(=O)c2c1nc(N1CCOCC1)n2CCN1CCOCC1 | – | – | – | – | – | –
CCCN1C(=O)/C(=N\OCC(=O)NC23CC4CC(CC(C4)C2)C3)c2ccccc21 | – | 5.7 | – | – | – | ·
Cc1ccc(S(=O)(=O)Nc2ccccc2/C=N/c2nc3ccccc3n2C)cc1 | – | – | – | 31 | – | ·
O=C(NC(c1ccc(Cl)cc1)c1cc(Cl)c2cccnc2c1O)c1cccnc1 (configuration not stated) | – | – | – | – | – | ·
N#CC(c1cccc(Cl)c1)c1ccc2c(C(F)(F)F)cc(C(F)(F)F)nc2n1 (configuration not stated) | – | – | – | – | 63 | –
N#Cc1nc(COc2ccccc2F)oc1NCCc1ccccc1 | – | – | – | – | – | –
Cc1ccc(NC(=O)C(=O)c2c(-c3ccccc3)cc3ccccn23)cc1S(=O)(=O)N1CCOCC1 | – | 4.8 | · | – | – | –
CCCCNC(=O)c1nc2ncc(Br)cn2n1 | – | – | 193 | – | – | –
Cc1ccc(S(=O)(=O)C/N=C(/NC(=S)N(c2ccccc2)c2ccccc2)c2ccccc2)cc1 | – | – | – | 45.8 | – | –
COc1ccc(/C=C/C(=O)c2ccccc2O)cc1 | – | – | · | – | – | ·
COc1ccc(NC(=O)O/N=C2/CCCc3ccc(OC)cc32)cc1 | – | – | – | – | – | ·
CCOC(=O)C1(Nc2nccs2)Sc2ccccc2NC1=O (configuration not stated) | – | – | – | – | – | –
Oc1ccc(/C=C/c2nc(-c3ccccc3O)n(-c3ccccc3)n2)cc1 | – | – | · | – | 98 | ·
N#Cc1nc(COc2ccc(F)cc2)oc1N1CCC(Cc2ccccc2)CC1 | – | 5.3 | – | – | – | –
COc1cc(CNCCN2CCOCC2)ccc1OCc1cccc(Cl)c1 | – | – | – | – | 53 | ·
CCn1nnc(NC(=O)c2ccc(-c3ccc(Cl)cc3)o2)n1 | – | – | – | – | – | –
O=C1CC(N2CCC(c3nc4ccccc4o3)CC2)C(=O)N1c1ccc(Cl)cc1 (configuration not stated) | · | · | · | · | · | –
Cc1ccc(C(C2=C(O)CC(C)(C)CC2=O)C2C(=O)CC(C)(C)CC2=O)o1 (configuration not stated) | – | – | – | 44 | – | ·
Cc1ccc(C2=CC(C)(c3ccc(C)cc3)Nc3nc(C(F)(F)F)nn32)cc1 (configuration not stated) | – | 6.0 | – | – | – | ·
O=C(c1ccco1)N1CCN(C(=O)c2cc(-c3ccncc3)nc3ccc(Br)cc23)CC1 | · | · | · | · | · | –
O=C(Nc1ccccc1)c1ccc(S(=O)(=O)NCC2CCCO2)cc1 (configuration not stated) | – | – | – | – | – | –
Cc1ccc(/C=C/C(=O)c2ccccc(=O)c2O)cc1C | – | – | – | – | 99 | ·
Cc1ccc2c(c1)N1C(=O)c3ccccc3C1C1=C(CC(C)(C)CC1=O)N2 (configuration not stated) | – | – | · | · | – | –
COc1ccccc1C(=O)COC(=O)c1ccccc1OCC(=O)Nc1ccc(SC(F)F)cc1 | – | – | – | – | – | ·
O=C(CCSCCC(=O)NCCN1CCOCC1)NCCN1CCOCC1 | – | – | – | – | – | –
SMILES | SDO1 yeast rescue | MRP1 act | Phagocyt inh | Yeast lifespan up | BB579 growth dn | MRP reversal
CCc1ccc(C(=O)/C=C/c2ccc([N+](=O)[O-])o2)cc1 | – | – | – | 46 | – | –
CN(C)/C=C(/C(=O)c1ccc(Cl)cc1Cl)S(=O)(=O)c1ccc(Cl)cc1 | – | – | – | 69 | – | ·
O=C(NCc1ccc(F)cc1)c1noc2c1CCCC2 | – | 4.9 | – | – | – | –
CSc1ncc(Cl)c(C(=O)Nc2nnc(SC)s2)n1 | – | 9.1 | – | – | – | –
Cc1ccc(NC2=CC(=O)CC(c3ccc(Cl)cc3)C2)cc1 (configuration not stated) | – | 4.7 | – | – | – | ·
Cn1ccnc1-c1nc2ccccc2[nH]c1=O | – | – | · | – | – | 82
O=C(OCn1ncc(Cl)c(Cl)c1=O)c1ccccc1Cl | – | – | · | – | 66 | ·
OC(CN1CCN(Cc2ccccc2)CC1)Cn1c2ccccc2c2ccccc21 (configuration not stated) | – | – | – | – | – | ·
Cc1cc(C(=O)N/N=C/c2cc(Br)ccc2OC(=O)c2ccccc2)n[nH]1 | – | 9.4 | – | – | – | ·
Cc1ccccc1Cn1nc(C)c(NC(=O)c2noc3c2CC(C(C)(C)C)CC3)c1C (configuration not stated) | – | – | – | – | – | –
CCOc1ccc(C(C)=O)cc1N1C(=O)C2C3C=CC(C3)C2C1=O (configuration not stated) | – | – | – | – | – | –
COc1ccc(CN=C2NC(=O)CC(C(=O)Nc3ccc(F)cc3)S2)cc1 (configuration not stated) | – | 6.7 | – | – | – | ·
COc1nc(OC)nc(N2CCC(C(=O)NC3CCCCCC3)CC2)n1 | – | – | – | – | – | –
CCC(CC)NC(=O)CON=C1c2ccccc2-c2ccccc21 | – | – | · | – | – | ·
O=S1(=O)CC(O)C(Nc2ccccc2)C1 (configuration not stated) | – | – | – | – | – | –
CCC1=NN(C(=O)c2ccc(C)cc2)C(O)(c2ccc(Br)cc2)C1 (configuration not stated) | – | 4.9 | · | – | – | ·
O=Cc1c(Sc2ccccn2)nc2ccccn2c1=O | – | – | · | · | – | –
Cc1ccc(C)c2sc(NC(=O)c3ccc(N4CCCCC4)c([N+](=O)[O-])c3)nc12 | – | 6.7 | · | – | – | ·
CN1CCN(C(=O)c2ccccc2-c2nc(-c3ccccc3)no2)CC1 | – | – | – | – | – | –
CS(=O)(=O)N1CCCC(C(=O)NC2CCCCCCC2)C1 (configuration not stated) | – | – | – | – | – | –
COc1ccc(/C=N\NC(=O)c2cc(O)c(O)c(O)c2)cc1CN1CCN(c2ccc(F)cc2)CC1 | – | 12 | – | – | – | ·
O=C(Nc1ccccc1)NC1CCCCC1 | – | – | – | 42 | – | –
CCOC(=O)c1c(NC(=O)OC)sc2c1CCC2 | – | – | – | – | – | –
O=C(O)c1cccc2c1C(=O)N(Cc1ccncc1)C2 | – | – | – | – | – | –
COc1ccc(CNC(=O)COC(=O)CCCOc2ccc(Cl)cc2Cl)cc1 | – | 4.9 | – | – | – | ·
CN1CCN(C(=O)C2CCC(CNS(=O)(=O)c3cccc4cccnc34)CC2)CC1 (configuration not stated) | – | – | · | – | – | –
CCC(Sc1nc2c(cnn2-c2ccc(Cl)cc2)c(=O)[nH]1)C(=O)OC (configuration not stated) | – | – | – | – | – | –
Cc1cc(C(=O)COC(=O)c2ccc[nH]c2=O)c(C)n1-c1ccccc1 | – | – | – | – | 59 | ·
